Values after ≈ are worked out from the molar mass of the structure shown. Active and inactive are the calls of the source. No cut-off for these calls is given here.
What was measured:
[1] = tested on: Rattus norvegicus; test: Effect on TNFalpha level in Streptococcus pneumoniae infected Wistar rat CSF at 50 mg/kg, sc after 2 to 6 hrs y ELISA; format: functional; conditions: route subcutaneous
Procedure, shortened: (§1)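 Infant Wistar rats (11 days old) infected intracisternally with S. pneumoniae serotype 3 (1.3 × 104 ± 0.5 × 10^4 CFU). Single s.c. antibiotic dose given 18 h post-infection. CSF sampled by intracisternal puncture 2 and 6 h after dosing and at 24 h post-infection. Samples spun 5 min at 13,000 rpm, 4°C to remove bacteria and leukocytes, diluted 20-fold, then assayed for rat TNF-α by ELISA (detection limit <5 pg/ml).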

[2] = tested on: Streptococcus pneumoniae; test: Effect on Streptococcus pneumoniae infection induced brain injury in Wistar rat hippocampal dentate gyrus assessed as number of apoptotic cells at 50 mg/kg, sc after 40 hrs; format: functional; conditions: route subcutaneous
Procedure, shortened: (§2)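 Following intracisternal pneumococcal infection and s.c. dosing from 18 h, brains were taken at 20, 24 or 40 h after PFA perfusion. Cells with fragmented bodies or condensed nuclei were counted blind in three ×400 fields in each of the four dentate gyrus blades. Counts averaged over twelve coronal sections per animal. Uninfected rats served as controls.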

[3] = tested on: Streptococcus pneumoniae; test: Effect on Streptococcus pneumoniae infection induced elevation of MMP9 level in Wistar rat CSF assessed as MMP-9/MMP-2 index at 50 mg/kg, sc after 24 hrs by gel zymography; format: functional; conditions: route subcutaneous
Procedure, shortened: (§3)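 Intracisternally infected 11-day-old Wistar rats (S. pneumoniae serotype 3) dosed s.c. from 18 h. CSF sampled at 20, 24 or 40 h post-infection. 3 μl CSF run on nonreducing 10% SDS-PAGE containing 1% gelatin. Gels washed 1 h in 2.5% Triton X-100, incubated 18 h at 37°C (50 mM NaCl, 10 mM CaCl2, 50 mM Tris, pH 7.6), Coomassie stained. Lysis zones at 92 and 72 kDa measured by densitometry and reported as MMP-9/MMP-2 ratio. Uninfected saline-injected rats served as controls.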

[4] = tested on: Streptococcus pneumoniae; test: Effect on Streptococcus pneumoniae infection induced elevation of MMP9 level in Wistar rat CSF assessed as MMP-9/MMP-2 index at 50 mg/kg, sc after 40 hrs by gel zymography; format: functional; conditions: route subcutaneous; procedure, shortened: as §3
[5] = tested on: Streptococcus pneumoniae; test: Effect on Streptococcus pneumoniae infection induced brain injury in Wistar rat hippocampal dentate gyrus assessed as number of apoptotic cells at 50 mg/kg, sc after 20 hrs; format: functional; conditions: route subcutaneous; procedure, shortened: as §2
[6] = tested on: Streptococcus pneumoniae; test: Effect on Streptococcus pneumoniae infection induced brain injury in Wistar rat hippocampal dentate gyrus assessed as number of apoptotic cells at 50 mg/kg, sc after 24 hrs; format: functional; conditions: route subcutaneous; procedure, shortened: as §2
[7] = tested on: Streptococcus pneumoniae; test: Antibacterial activity against Streptococcus pneumoniae serotype 3; format: functional
Procedure, shortened: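 MIC by gradient-strip diffusion (Etest) on blood agar plates inoculated with the study's serotype 3 clinical isolate, run per manufacturer's recommendations. Reference strain ATCC 49619 was tested in parallel. Result read as MIC in mg/liter.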

[8] = tested on: Streptococcus pneumoniae; test: Antimicrobial activity against Streptococcus pneumoniae infected Wistar rat CSF assessed as decrease in bacterial titer at 50 mg/kg, sc after 2 hrs; format: functional; conditions: route subcutaneous
Procedure, shortened: (§4)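 Eleven-day-old Wistar rats infected intracisternally with 1.3 × 104 ± 0.5 × 10^4 CFU of S. pneumoniae serotype 3 clinical isolate in 10 μl saline. Single s.c. antibiotic dose started 18 h post-infection. CSF taken by cisterna magna puncture before therapy and at 20 h and 24 h post-infection. CFU counted by plating serial dilutions of 10 μl CSF on blood agar (detection limit 10^3 CFU/ml).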

[9] = tested on: Streptococcus pneumoniae; test: Antibacterial activity against Streptococcus pneumoniae ATCC 49619; format: functional
Procedure, shortened: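 MIC by antibiotic gradient strip (Etest) on blood agar plates inoculated with the strain, per manufacturer's recommendations; reference strain tested in parallel with the serotype 3 clinical isolate.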

[10] = tested on: Streptococcus pneumoniae; test: Effect on Streptococcus pneumoniae infection induced elevation of MMP9 level in Wistar rat CSF assessed as MMP-9/MMP-2 index at 50 mg/kg, sc after 20 hrs by gel zymography; format: functional; conditions: route subcutaneous; procedure, shortened: as §3
[11] = tested on: Streptococcus pneumoniae; test: Antimicrobial activity against Streptococcus pneumoniae infected Wistar rat CSF assessed as decrease in bacterial titer at 50 mg/kg, sc after 6 hrs; format: functional, organism-based; parameters: dose 50 mg/kg; procedure, shortened: as §4
[12] = tested on: Rattus norvegicus; test: Decrease in TNFalpha level in Streptococcus pneumoniae infected Wistar rat CSF at 50 mg/kg, sc after 24 hrs by ELISA; format: functional; conditions: route subcutaneous; procedure, shortened: as §1
[13] = tested on: Streptococcus pneumoniae; test: Antimicrobial activity against Streptococcus pneumoniae infected Wistar rat CSF assessed as decrease in bacterial titer at 100 mg/kg, sc after 2 hrs; format: functional; conditions: route subcutaneous; procedure, shortened: as §4
[14] = tested on: Rattus norvegicus; test: Effect on TNFalpha level in Streptococcus pneumoniae infected Wistar rat CSF at 100 mg/kg, sc after 2 to 6 hrs y ELISA; format: functional; conditions: route subcutaneous; procedure, shortened: as §1
[15] = tested on: Rattus norvegicus; test: Decrease on TNFalpha level in Streptococcus pneumoniae infected Wistar rat CSF at 100 mg/kg, sc after 24 hrs by ELISA; format: functional; conditions: route subcutaneous; procedure, shortened: as §1

Structure (SMILES)	Activity [1]	Activity [2]	Ratio [3]	Ratio [4]	Activity [5]	Activity [6]	MIC [7]	Log10 cfu [8]	MIC [9]	Ratio [10]	Activity [11]	Activity [12]	Log10 cfu [13]	Activity [14]	Activity [15]
CCCCCCCCCC(=O)N[C@@H](Cc1c[nH]c2ccccc12)C(=O)N[C@H](CC(N)=O)C(=O)N[C@@H](CC(=O)O)C(=O)N[C@@H]1C(=O)NCC(=O)N[C@@H](CCCN)C(=O)N[C@@H](CC(=O)O)C(=O)N[C@H](C)C(=O)N[C@@H](CC(=O)O)C(=O)NCC(=O)N[C@H](CO)C(=O)N[C@@H]([C@H](C)CC(=O)O)C(=O)N[C@@H](CC(=O)c2ccccc2N)C(=O)O[C@@H]1C	3059 pg/mL	6.1%	1.2	0.6	5.5%	14.9%	0.25 µg/mL (≈ 0.154 µM)	3.6 /ml	0.38 µg/mL (≈ 0.234 µM)	1.6	Active	352 pg/mL			
CO/N=C(\C(=O)N[C@@H]1C(=O)N2C(C(=O)O)=C(CSc3nc(=O)c(O)nn3C)CS[C@H]12)c1csc(N)n1 [CEFTRIAXONE]							0.023 µg/mL (≈ 0.0415 µM)		0.094 µg/mL (≈ 0.169 µM)				6.3 /ml	4578 pg/mL	249 pg/mL
